In ChEMBL document CHEMBL1138994, “Probing structure/affinity relationships for the Plasmodium falciparum hexose transporter with glucose derivatives” (Bioorg Med Chem Lett, 2006) one finds inhibition and Ki data, which are given here for 26 compounds.

Calls of active or inactive are those of the source. The calls are words filed in the database; no cut-off is given here. Some results are limits rather than exact numbers.

The target of assay [1] is T1, Solute carrier family 2, facilitated glucose transporter member 1 (Homo sapiens) (UniProt P11166).
T1 sequence (whole entry): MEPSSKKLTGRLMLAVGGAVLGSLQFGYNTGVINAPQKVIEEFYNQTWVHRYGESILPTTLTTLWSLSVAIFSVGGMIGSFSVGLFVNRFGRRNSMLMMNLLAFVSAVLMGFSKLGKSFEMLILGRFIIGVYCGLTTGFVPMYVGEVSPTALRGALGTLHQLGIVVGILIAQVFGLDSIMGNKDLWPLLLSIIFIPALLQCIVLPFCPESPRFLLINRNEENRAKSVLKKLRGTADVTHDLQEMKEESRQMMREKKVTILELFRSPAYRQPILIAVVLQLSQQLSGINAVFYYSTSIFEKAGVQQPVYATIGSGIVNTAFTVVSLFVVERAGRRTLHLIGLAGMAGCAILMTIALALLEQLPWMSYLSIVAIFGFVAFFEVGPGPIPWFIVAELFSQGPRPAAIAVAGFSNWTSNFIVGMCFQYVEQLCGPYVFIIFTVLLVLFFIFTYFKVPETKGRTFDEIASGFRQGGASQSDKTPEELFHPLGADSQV
Kind of assay: Inhibitory activity against GLUT1.

In assay [2] the target is T2, Hexose transporter 1 (Plasmodium falciparum, UniProt O97467).
T2 sequence (O97467 whole entry): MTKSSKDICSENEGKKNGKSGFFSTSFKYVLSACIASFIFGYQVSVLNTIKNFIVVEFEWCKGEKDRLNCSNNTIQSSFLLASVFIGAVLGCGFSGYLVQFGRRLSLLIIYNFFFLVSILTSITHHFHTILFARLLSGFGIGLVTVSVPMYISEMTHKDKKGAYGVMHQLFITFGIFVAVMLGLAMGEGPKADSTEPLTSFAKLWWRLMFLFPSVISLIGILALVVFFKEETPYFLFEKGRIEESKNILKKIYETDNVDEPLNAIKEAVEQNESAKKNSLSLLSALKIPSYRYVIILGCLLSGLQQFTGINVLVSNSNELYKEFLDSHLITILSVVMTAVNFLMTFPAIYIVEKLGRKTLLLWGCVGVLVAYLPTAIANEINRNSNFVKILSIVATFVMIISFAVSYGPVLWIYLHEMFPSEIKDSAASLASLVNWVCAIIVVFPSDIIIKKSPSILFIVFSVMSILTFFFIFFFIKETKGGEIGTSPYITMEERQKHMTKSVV
Briefly: Inhibition of D-glucose uptake mediated by PfHT expressed in Xenopus oocytes. It counts as functional, cell-based, Oocyte. The method in brief:
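Oocyte-expressed PfHT assay; values are means of three experiments with standard error of the mean, or two individual experiments where marked.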

In the case of `C=CCOCCCCCCCO[C@H]1[C@H](O)[C@@H](CO)OC(O)[C@@H]1O` (stereo partly specified), the inhibition result in assay [1] is “inactive”. Moreover, in assay [2] (read-out: Ki), the Ki was above 500 µM.
Take `OC[C@H]1OC(O)[C@H](O)[C@@H](OCCCCCc2ccccc2)[C@@H]1O` (stereo partly specified): in assay [1], the inhibition result is “inactive”. For the same compound, the Ki in assay [2] (read-out: Ki) came out at 64 µM.
Turning to `CCCCc1ccc(CCCCCO[C@H]2[C@H](O)[C@@H](CO)OC(O)[C@@H]2O)cc1` (stereo partly specified), in assay [1], the inhibition entry is “inactive”. In addition, the Ki in assay [2] (read-out: Ki) is 81 µM.
With `C=CCCCCCCCCCO[C@H]1[C@H](O)[C@@H](CO)OC(O)[C@@H]1O` (stereo partly specified), the inhibition result in assay [1] is “inactive”. Further, the Ki in assay [2] (read-out: Ki) worked out at 53 µM.
In the same order, the values of `CCCCCCCC/C=C/CCCCCCO[C@H]1[C@H](O)[C@@H](CO)OC(O)[C@@H]1O` (stereo partly specified) are “inactive” and above 500 µM.
For the compound `C=CCCCCCCCCCCO[C@H]1[C@H](O)[C@@H](CO)OC(O)[C@@H]1O` (stereo partly specified), the inhibition entry in assay [1] was “inactive”. Moreover, the Ki in assay [2] (read-out: Ki) amounted to 36 µM.
`C=CCCCCCCCO[C@H]1[C@H](O)[C@@H](CO)OC(O)[C@@H]1O` (stereo partly specified): in assay [1], the inhibition result was “inactive”. In addition, the Ki in assay [2] (read-out: Ki) worked out at 41 µM.
For `CCCCCCCCCCCCCCCCCCCCO[C@H]1[C@H](O)[C@@H](CO)OC(O)[C@@H]1O` (stereo partly specified), in assay [1], the inhibition result is “inactive”.
Regarding `COC(=O)CCCCCCC#CCCCCCCCO[C@H]1[C@H](O)[C@@H](CO)OC(O)[C@@H]1O` (stereo partly specified), the inhibition result in assay [1] was “inactive”. Also, the Ki in assay [2] (read-out: Ki) was above 500 µM.
In the same order, the values of `C=CCCCCCCCCO[C@H]1[C@H](O)[C@@H](CO)OC(O)[C@@H]1O` (stereo partly specified) are “inactive” and 49 µM.
`C=CCCCCCCCCCCCCCO[C@H]1[C@H](O)[C@@H](CO)OC(O)[C@@H]1O` (stereo partly specified): in assay [1], the inhibition entry was “inactive”. In addition, the Ki in assay [2] (read-out: Ki) was 37 µM.
For the compound `CCCCCCCCCCCCCCO[C@H]1[C@H](O)[C@@H](CO)OC(O)[C@@H]1O` (stereo partly specified), the inhibition entry in assay [1] is “inactive”. In assay [2] (read-out: Ki), the Ki was above 500 µM.
`C=CCCCCCCCOCCO[C@H]1[C@H](O)[C@@H](CO)OC(O)[C@@H]1O` (stereo partly specified): the inhibition result in assay [1] is “inactive”. Besides, the Ki in assay [2] (read-out: Ki) stood at 590 µM.
Turning to `OC[C@H]1OC(O)[C@H](O)[C@@H](OCCCCCCCC(F)(F)C(F)(F)C(F)(F)C(F)(F)C(F)(F)C(F)(F)F)[C@@H]1O` (stereo partly specified), in assay [1], the inhibition result is “inactive”. Further, the Ki in assay [2] (read-out: Ki) came out at 130 µM.
Take `CCCCCCCCCCCO[C@H]1[C@H](O)[C@@H](CO)OC(O)[C@@H]1O` (stereo partly specified): the inhibition entry in assay [1] was “inactive”. Besides, in assay [2] (read-out: Ki), the Ki worked out at 23 µM.
Consider `OC[C@H]1OC(O)[C@H](O)[C@@H](OCCCC(F)(F)C(F)(F)C(F)(F)C(F)(F)C(F)(F)C(F)(F)F)[C@@H]1O` (stereo partly specified), for which the inhibition result in assay [1] was “inactive”. In addition, in assay [2] (read-out: Ki), the inhibition constant (Ki) is above 500 µM.
Take `CCCCCCCCCCCCCCCCCCO[C@H]1[C@H](O)[C@@H](CO)OC(O)[C@@H]1O` (stereo partly specified): in assay [1], the inhibition result is “inactive”. Also, the Ki in assay [2] (read-out: Ki) was above 500 µM.
In the same order, the values of `OC[C@H]1OC(O)[C@H](O)[C@@H](OCCCCCCCCc2ccccc2)[C@@H]1O` (stereo partly specified) are “inactive” and 148 µM.
On to `O=C(NCCCO[C@H]1[C@H](O)[C@@H](CO)OC(O)[C@@H]1O)C(F)(F)C(F)(F)C(F)(F)C(F)(F)C(F)(F)C(F)(F)F` (stereo partly specified), for which the inhibition entry in assay [1] was “inactive”. The Ki entry in assay [2] (oocyte) was “Not Active”.
For the compound `CCCCCCCCCCCCO[C@H]1[C@H](O)[C@@H](CO)OC(O)[C@@H]1O` (stereo partly specified), in assay [1], the inhibition result was “inactive”. The Ki in assay [2] (read-out: Ki) is 30 µM.
In the case of `CCCCCCCCO[C@H]1[C@H](O)[C@@H](CO)OC(O)[C@@H]1O` (stereo partly specified), the inhibition entry in assay [1] is “inactive”. Moreover, the Ki in assay [2] (read-out: Ki) came to 30 µM.
In the case of `CCCCCCCO[C@H]1[C@H](O)[C@@H](CO)OC(O)[C@@H]1O` (stereo partly specified), in assay [1], the inhibition entry was “inactive”. Further, the Ki in assay [2] (read-out: Ki) is below 500 µM.
For `C=CCOCCO[C@H]1[C@H](O)[C@@H](CO)OC(O)[C@@H]1O` (stereo partly specified), in assay [1], the inhibition entry is “inactive”. The Ki in assay [2] (read-out: Ki) was above 500 µM.
Consider `C=CCOCCOCCO[C@H]1[C@H](O)[C@@H](CO)OC(O)[C@@H]1O` (stereo partly specified), for which the inhibition entry in assay [1] was “inactive”. The Ki entry in assay [2] (oocyte) is “Not Active”.
Regarding `CCCCCCCCCCO[C@H]1[C@H](O)[C@@H](CO)OC(O)[C@@H]1O` (stereo partly specified), the inhibition entry in assay [1] is “inactive”. The Ki in assay [2] (read-out: Ki) came to 19 µM.
Taken in the same sequence, the figures for `CCCCCCCCCO[C@H]1[C@H](O)[C@@H](CO)OC(O)[C@@H]1O` (stereo partly specified) were “inactive” and 32 µM.
